According to ChEMBL document CHEMBL2062426 (J Med Chem, 2012):
pIC50: −log10 of the molar value.

Columns and labels:
Neutrophil collagenase = Neutrophil collagenase (Homo sapiens, UniProt P22894); assay: Inhibition of MMP8 using (7-methoxycoumarin-4-yl)acetyl-Pro-Leu-Gly-Leu-(3-(2,4-dinitrophenyl)-L-2,3-diaminopropionyl)Ala-Arg-NH2 as substrate incubated for 30 mins prior to substrate addition measured for 10 mins by fluorometry
How it was run: (§1)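 Activated MMP-8 or MMP-9 (2 nM) was preincubated with inhibitor (10 pM–1 mM) in 50 mM Tris-HCl pH 7.5 with 0.2 M NaCl, 5 mM CaCl2, 20 μM ZnSO4 and 0.05% Brij 35 at 37 °C for 30 min. Fluorogenic substrate (10 μL of 50 μM into 90 μL) was then added. Rates from the first 10 min were plotted against inhibitor concentration, and values are the mean of three experiments.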

Collagenase 3 = Collagenase 3 (Homo sapiens, UniProt P45452); assay: Inhibition of MMP13 using (7-methoxycoumarin-4-yl)acetyl-Pro-Leu-Gly-Leu-(3-(2,4-dinitrophenyl)-L-2,3-diaminopropionyl)Ala-Arg-NH2 as substrate incubated for 30 mins prior to substrate addition measured for 10 mins by fluorometry
[1] = target: 72 kDa type IV collagenase (Homo sapiens, UniProt P08253); assay: Inhibition of MMP2 using (7-methoxycoumarin-4-yl)acetyl-Pro-Leu-Gly-Leu-(3-(2,4-dinitrophenyl)-L-2,3-diaminopropionyl)Ala-Arg-NH2 as substrate incubated for 30 mins prior to substrate addition measured for 10 mins by fluorometry
Chain of 72 kDa type IV collagenase (P08253 whole entry): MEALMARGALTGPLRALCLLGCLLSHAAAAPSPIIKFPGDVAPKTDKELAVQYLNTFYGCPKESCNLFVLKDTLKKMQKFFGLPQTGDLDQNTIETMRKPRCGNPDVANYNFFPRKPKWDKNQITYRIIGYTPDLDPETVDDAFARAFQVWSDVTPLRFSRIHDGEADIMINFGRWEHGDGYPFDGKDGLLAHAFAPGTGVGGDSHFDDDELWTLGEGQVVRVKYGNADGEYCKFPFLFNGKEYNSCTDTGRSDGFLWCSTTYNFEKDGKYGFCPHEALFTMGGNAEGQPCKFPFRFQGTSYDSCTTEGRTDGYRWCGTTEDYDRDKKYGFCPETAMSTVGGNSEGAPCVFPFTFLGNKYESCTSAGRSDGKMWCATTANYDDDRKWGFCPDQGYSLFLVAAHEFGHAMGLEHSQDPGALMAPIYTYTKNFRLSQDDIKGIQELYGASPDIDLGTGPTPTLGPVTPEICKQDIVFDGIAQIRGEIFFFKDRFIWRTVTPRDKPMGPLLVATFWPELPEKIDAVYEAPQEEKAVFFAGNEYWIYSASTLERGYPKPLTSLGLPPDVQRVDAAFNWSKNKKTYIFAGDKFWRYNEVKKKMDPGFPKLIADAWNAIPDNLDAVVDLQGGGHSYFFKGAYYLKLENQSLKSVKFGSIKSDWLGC

[2] = target: Matrix metalloproteinase-9 (Homo sapiens, UniProt P14780); assay: Inhibition of MMP9 using (7-methoxycoumarin-4-yl)acetyl-Pro-Leu-Gly-Leu-(3-(2,4-dinitrophenyl)-L-2,3-diaminopropionyl)Ala-Arg-NH2 as substrate incubated for 30 mins prior to substrate addition measured for 10 mins by fluorometry; how it was run: as §1
Chain of Matrix metalloproteinase-9 (P14780 whole entry): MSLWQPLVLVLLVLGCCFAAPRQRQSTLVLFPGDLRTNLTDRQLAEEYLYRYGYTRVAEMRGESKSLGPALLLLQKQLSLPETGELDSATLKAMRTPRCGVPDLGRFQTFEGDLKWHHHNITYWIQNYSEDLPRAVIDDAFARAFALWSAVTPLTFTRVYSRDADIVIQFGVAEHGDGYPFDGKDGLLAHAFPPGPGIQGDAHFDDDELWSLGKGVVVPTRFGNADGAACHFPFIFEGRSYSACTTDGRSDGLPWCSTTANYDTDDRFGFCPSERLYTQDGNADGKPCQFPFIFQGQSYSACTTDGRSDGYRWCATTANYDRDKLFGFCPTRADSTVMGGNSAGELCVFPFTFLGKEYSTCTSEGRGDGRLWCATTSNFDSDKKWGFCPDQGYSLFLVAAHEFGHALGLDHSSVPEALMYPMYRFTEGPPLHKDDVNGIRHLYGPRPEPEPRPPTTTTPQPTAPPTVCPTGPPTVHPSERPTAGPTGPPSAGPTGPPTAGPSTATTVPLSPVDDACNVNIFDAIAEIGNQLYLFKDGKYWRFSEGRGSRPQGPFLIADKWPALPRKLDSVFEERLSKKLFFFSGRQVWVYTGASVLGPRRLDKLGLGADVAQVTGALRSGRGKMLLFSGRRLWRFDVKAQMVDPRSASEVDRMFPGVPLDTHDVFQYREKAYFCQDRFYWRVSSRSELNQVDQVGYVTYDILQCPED

Chain of Neutrophil collagenase (P22894 whole entry): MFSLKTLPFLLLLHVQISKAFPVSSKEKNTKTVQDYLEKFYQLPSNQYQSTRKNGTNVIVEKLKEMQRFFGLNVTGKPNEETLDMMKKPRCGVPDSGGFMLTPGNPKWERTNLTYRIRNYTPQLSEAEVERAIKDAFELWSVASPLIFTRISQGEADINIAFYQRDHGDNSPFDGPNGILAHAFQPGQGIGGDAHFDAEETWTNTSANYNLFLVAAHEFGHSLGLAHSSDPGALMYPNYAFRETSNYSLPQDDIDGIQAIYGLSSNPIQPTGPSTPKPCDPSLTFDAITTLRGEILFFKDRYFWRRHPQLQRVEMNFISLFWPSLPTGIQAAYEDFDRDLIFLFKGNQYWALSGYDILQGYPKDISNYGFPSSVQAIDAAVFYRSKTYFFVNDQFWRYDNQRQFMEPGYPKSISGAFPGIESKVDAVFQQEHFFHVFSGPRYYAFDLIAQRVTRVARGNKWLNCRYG

SMILES | pIC50 (Neutrophil collagenase) | pIC50 (Collagenase 3) | pIC50 [1] | pIC50 [2]
COc1ccc(S(=O)(=O)N(Cc2cn(CCOCCOCCOCCOS(=O)(=O)c3ccc(C)cc3)nn2)[C@@H](C(=O)NO)C(C)C)cc1 | 10.52 | 10.70 | 10.15 | 10.22
COc1ccc(S(=O)(=O)N(Cc2cn(CCOCCOCCOCCF)nn2)[C@@H](C(=O)NO)C(C)C)cc1 | 10.40 | 10.40 | 10.00 | 10.30
COc1ccc(S(=O)(=O)N(Cc2cn(CCOCCOCCOCCN=[N+]=[N-])nn2)[C@@H](C(=O)NO)C(C)C)cc1 | 8.05 | 8.22 | 8.92 | 9.05
COc1ccc(S(=O)(=O)N(Cc2cn(CCOCCOCCOCCOc3cccnc3F)nn2)[C@@H](C(=O)NO)C(C)C)cc1 | 8.30 | 9.00 | 8.52 | 8.40
